Measured values from paper PMC5480311 (ACS infectious diseases, 2016).

How the values were obtained:
UL42−P30 interaction = UL42−P30 interaction (Human herpesvirus 1, UniProt P10226); assay: FP assay of UL42−P30 interaction; assay type: binding, herpes simplex virus-1
Summary of the method: (§1)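 Fluorescence polarization assays of each protein–peptide pair: UL44–P54 (GST-fused UL44ΔC290 with fluorescently labelled P54), UL42–P30 and PCNA–p21. Test compound was pre-incubated for set times, up to 60 min, before FP was read. Normalized mP relative to the no-inhibitor control was plotted against compound concentration. Error bars are standard errors of the mean.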

PCNA−P21 interaction = PCNA−P21 interaction (Homo sapiens, UniProt P12004); assay: FP assay of PCNA−P21 interaction; assay type: binding; conditions: incubation up to 60 min, not meaningfully changed
Summary of the method: as §1

UL54/UL44 DNA polymerase = UL54/UL44 DNA polymerase (Human cytomegalovirus, UniProt P16790); assay: Long-chain DNA synthesis by UL54−UL44; assay type: biochemical
Summary of the method: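 UL54 with UL44 was used to make long-chain DNA products, and their formation was followed across a dose series of test compound, with product lanes compared. Signal is expressed relative to the no-compound reaction, and error bars are standard errors of the mean.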

UL44−P54 interaction = UL44−P54 interaction (Human cytomegalovirus, UniProt P16790); assay: FP assay of UL44−P54 interaction; assay type: binding; conditions: IC50, inhibition of P54−UL44 interaction, incubation time 20 min or beyond
Summary of the method: as §1

[1] = biological target: UL44 binding to full-length UL54 (Human cytomegalovirus, UniProt P16790); assay: UL54−UL44 interaction assay by biolayer interferometry
Summary of the method: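 Biolayer interferometry measured UL44 binding to full-length UL54 in the presence of test compound. Signal is given relative to binding without compound, and error bars are standard errors of the mean.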

[2] = biological target: UL44 K60A−P54 interaction (Human cytomegalovirus, UniProt P16790, K60A); assay: FP assay of mutant UL44 K60A−P54 interaction; assay type: binding; conditions: read-out: inhibition of UL44 K60A−P54 interaction
UL54 = UL54 (Human cytomegalovirus, UniProt P08546); assay: DNA synthesis by UL54 alone, filter binding assay; assay type: biochemical
Summary of the method: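 Basal DNA synthesis by UL54 alone, without UL44, was measured by filter-binding assay across test compound concentrations. Signal is given relative to no compound, and error bars are standard errors of the mean.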

Chain of PCNA−P21 interaction (P12004 whole entry): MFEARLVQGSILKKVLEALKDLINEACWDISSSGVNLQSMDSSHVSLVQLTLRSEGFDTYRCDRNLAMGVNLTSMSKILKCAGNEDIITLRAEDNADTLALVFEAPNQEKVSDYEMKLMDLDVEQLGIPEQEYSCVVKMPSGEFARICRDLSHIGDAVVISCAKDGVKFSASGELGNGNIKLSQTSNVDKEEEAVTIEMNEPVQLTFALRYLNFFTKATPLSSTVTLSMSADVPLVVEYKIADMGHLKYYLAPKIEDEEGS

In the case of `CSc1scc2c1C(=O)C(=CN(C)C)CC2` [SGM8], the IC50 (UL42−P30 interaction) is reported as ~20 µM, the “change of inhibition of P30−UL42 interaction on longer incubation” value (UL42−P30 interaction; incubation time extended to 60 min) is reported as “only slightly increased” and the “inhibition of P21−PCNA interaction” value (PCNA−P21 interaction) is reported as “very weak inhibition”. For the same compound, the IC50 (UL54/UL44 DNA polymerase) was 3.2 µM, the IC50 (UL44−P54 interaction) was 2 µM and the IC50 [1] was 4.5 µM. For the same compound, the inhibition at 20 µM [2] was < 50% and the IC50 (UL54) was > 100 µM.
